pEC50, pIC50: −log10 of the molar value.
System: not listed separately
Assay: Inhibition of HCV1a H77 NS5B assessed as [3H]UTP incorporation into RNA by scintillation counting
Parameters: species or system Hepatitis C virus (isolate H77)
Details: not given
Outline: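 Two-fold serial inhibitor dilutions were preincubated for 15 min at room temperature with NS5B (genotype 1a H77 or genotype 1b BK, 20-50 nM) in 20 mM Tris-Cl pH 7.4, 2 mM MnCl₂, 1 mM DTT, 1 mM EDTA and 60-125 µM GTP. Reactions were started with 20 µM CTP, 20 µM ATP, 1 µM ³H-UTP, 5 nM template RNA and RNase inhibitor, then run 2-4 h at room temperature.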

| SMILES | pIC50 |
| --- | --- |
| CC(C)(C)CCC1(NCc2ccc(-c3ccccc3)cc2)C(=O)C(C2=NS(=O)(=O)c3cc(NS(C)(=O)=O)ccc3N2)=C(O)c2ccccc21 (configuration not stated) | 7.57 |
| CC(C)(C)CCC1(NCc2ccc(O)cc2)C(=O)C(C2=NS(=O)(=O)c3cc(NS(C)(=O)=O)ccc3N2)=C(O)c2ccccc21 (configuration not stated) | 7.70 |
| Cn1ccnc1CNC1(CCC(C)(C)C)C(=O)C(C2=NS(=O)(=O)c3cc(NS(C)(=O)=O)ccc3N2)=C(O)c2ccccc21 (configuration not stated) | 8.05 |
| COC(=O)NC1(CCC(C)C)C(=O)C(C2=NS(=O)(=O)c3cc(NS(C)(=O)=O)ccc3N2)=C(O)c2ccccc21 (configuration not stated) | 7.60 |
| COc1ccc(OC)c(CNC2(CCC(C)(C)C)C(=O)C(C3=NS(=O)(=O)c4cc(NS(C)(=O)=O)ccc4N3)=C(O)c3ccccc32)c1 (configuration not stated) | 8.00 |
| CC(C)(C)CCC1(NCc2ccccc2)C(=O)C(C2=NS(=O)(=O)c3cc(NS(C)(=O)=O)ccc3N2)=C(O)c2ccccc21 (configuration not stated) | 7.77 |
| CC(C)(C)CCC1(NC(=O)c2ccccc2)C(=O)C(C2=NS(=O)(=O)c3cc(NS(C)(=O)=O)ccc3N2)=C(O)c2ccccc21 (configuration not stated) | 6.82 |
| Cc1cc(C)c(CNC2(CCC(C)(C)C)C(=O)C(C3=NS(=O)(=O)c4cc(NS(C)(=O)=O)ccc4N3)=C(O)c3ccccc32)c(C)c1 (configuration not stated) | 7.48 |
| CON(C(C)=O)C1(CCC(C)C)C(=O)C(C2=NS(=O)(=O)c3cc(NS(C)(=O)=O)ccc3N2)=C(O)c2ccccc21 (configuration not stated) | 7.08 |

The remaining compounds from weak to strong by pIC50, led by results:

| pIC50 | SMILES |
| --- | --- |
| 6.97 | CC(C)CCC1(NC(=O)c2ccccc2)C(=O)C(C2=NS(=O)(=O)c3cc(NS(C)(=O)=O)ccc3N2)=C(O)c2ccccc21 (configuration not stated) |
| 7.48 | CC(C)(C)CCC1(NCc2ccccc2C(F)(F)F)C(=O)C(C2=NS(=O)(=O)c3cc(NS(C)(=O)=O)ccc3N2)=C(O)c2ccccc21 (configuration not stated) |
| 7.62 | CC(C)CCC1(NS(C)(=O)=O)C(=O)C(C2=NS(=O)(=O)c3cc(NS(C)(=O)=O)ccc3N2)=C(O)c2ccccc21 (configuration not stated) |
| 7.72 | CC(C)CCC1(NCc2ccccc2)C(=O)C(C2=NS(=O)(=O)c3cc(NS(C)(=O)=O)ccc3N2)=C(O)c2ccccc21 (configuration not stated) |
| 7.85 | COc1cccc(CNC2(CCC(C)C)C(=O)C(C3=NS(=O)(=O)c4cc(NS(C)(=O)=O)ccc4N3)=C(O)c3ccccc32)c1 (configuration not stated) |
| 7.89 | CC(C)(C)CCC1(NCc2ccc(C#N)cc2)C(=O)C(C2=NS(=O)(=O)c3cc(NS(C)(=O)=O)ccc3N2)=C(O)c2ccccc21 (configuration not stated) |
| 7.92 | CC(C)(C)CCC1(NCc2ccco2)C(=O)C(C2=NS(=O)(=O)c3cc(NS(C)(=O)=O)ccc3N2)=C(O)c2ccccc21 (configuration not stated) |
| 7.92 | CC(C)CCC1(N)C(=O)C(C2=NS(=O)(=O)c3cc(NS(C)(=O)=O)ccc3N2)=C(O)c2ccccc21 (configuration not stated) |
| 8.00 | CONC1(CCC(C)C)C(=O)C(C2=NS(=O)(=O)c3cc(NS(C)(=O)=O)ccc3N2)=C(O)c2ccccc21 (configuration not stated) |

System: Hepatitis C virus
Assay: Antiviral activity against HCV1a H77 assessed as inhibition of viral replication by cell-based replicon assay
Type: functional, organism-based, Hepacivirus hominis
Details: genotype 1a H77
Outline: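 Stable luciferase-reporter subgenomic replicon Huh-7 lines (1a H77; 1b Con1) were seeded at 5000 cells/well in DMEM with 5% FBS. The next day an eight-point half-log dilution series was added from DMSO stocks. After 3 days the cells were lysed, luciferin was added and luminescence was read. EC₅₀ came from percent inhibition of replication at each concentration.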

| SMILES | pEC50 |
| --- | --- |
| CC(C)(C)CCC1(NCc2ccc(O)cc2)C(=O)C(C2=NS(=O)(=O)c3cc(NS(C)(=O)=O)ccc3N2)=C(O)c2ccccc21 (configuration not stated) | 7.89 |
| Cn1ccnc1CNC1(CCC(C)(C)C)C(=O)C(C2=NS(=O)(=O)c3cc(NS(C)(=O)=O)ccc3N2)=C(O)c2ccccc21 (configuration not stated) | 7.54 |
| COC(=O)NC1(CCC(C)C)C(=O)C(C2=NS(=O)(=O)c3cc(NS(C)(=O)=O)ccc3N2)=C(O)c2ccccc21 (configuration not stated) | 6.68 |
| COc1ccc(OC)c(CNC2(CCC(C)(C)C)C(=O)C(C3=NS(=O)(=O)c4cc(NS(C)(=O)=O)ccc4N3)=C(O)c3ccccc32)c1 (configuration not stated) | 7.82 |
| CC(C)(C)CCC1(NCc2ccccc2)C(=O)C(C2=NS(=O)(=O)c3cc(NS(C)(=O)=O)ccc3N2)=C(O)c2ccccc21 (configuration not stated) | 8.00 |
| Cc1cc(C)c(CNC2(CCC(C)(C)C)C(=O)C(C3=NS(=O)(=O)c4cc(NS(C)(=O)=O)ccc4N3)=C(O)c3ccccc32)c(C)c1 (configuration not stated) | 7.22 |

Second part, the compound after the results:

| pEC50 | SMILES |
| --- | --- |
| 7.46 | CC(C)(C)CCC1(NCc2ccccc2C(F)(F)F)C(=O)C(C2=NS(=O)(=O)c3cc(NS(C)(=O)=O)ccc3N2)=C(O)c2ccccc21 (configuration not stated) |
| 7.16 | CC(C)CCC1(NS(C)(=O)=O)C(=O)C(C2=NS(=O)(=O)c3cc(NS(C)(=O)=O)ccc3N2)=C(O)c2ccccc21 (configuration not stated) |
| 7.47 | CC(C)CCC1(NCc2ccccc2)C(=O)C(C2=NS(=O)(=O)c3cc(NS(C)(=O)=O)ccc3N2)=C(O)c2ccccc21 (configuration not stated) |
| 7.42 | COc1cccc(CNC2(CCC(C)C)C(=O)C(C3=NS(=O)(=O)c4cc(NS(C)(=O)=O)ccc4N3)=C(O)c3ccccc32)c1 (configuration not stated) |
| 7.77 | CC(C)(C)CCC1(NCc2ccc(C#N)cc2)C(=O)C(C2=NS(=O)(=O)c3cc(NS(C)(=O)=O)ccc3N2)=C(O)c2ccccc21 (configuration not stated) |
| 8.00 | CC(C)(C)CCC1(NCc2ccco2)C(=O)C(C2=NS(=O)(=O)c3cc(NS(C)(=O)=O)ccc3N2)=C(O)c2ccccc21 (configuration not stated) |
| 7.54 | CC(C)CCC1(N)C(=O)C(C2=NS(=O)(=O)c3cc(NS(C)(=O)=O)ccc3N2)=C(O)c2ccccc21 (configuration not stated) |
| 7.80 | CONC1(CCC(C)C)C(=O)C(C2=NS(=O)(=O)c3cc(NS(C)(=O)=O)ccc3N2)=C(O)c2ccccc21 (configuration not stated) |

Source: ChEMBL document CHEMBL1138515, “Synthesis and biological characterization of B-ring amino analogues of potent benzothiadiazine hepatitis C virus polymerase inhibitors” (J Med Chem, 2009)
